The source of these data is publication PMC3041652 (Arteriosclerosis, thrombosis, and vascular biology, 2011).

Data set [1] concerns elastinolytic activity in brachiocephalic atherosclerotic lesions. The data set is described as follows: Elastinolytic in situ zymography of brachiocephalic artery lesions. The class given is biochemical, mouse. In a few lines: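 Brachiocephalic lesion sections came from apoE-knockout mice fed a high-fat diet for 12 weeks. They were incubated with a fluorescently quenched elastin substrate in incubation buffer alone or with added 100 nmol/L test compound, 20 mmol/L EDTA or 1 μmol/L reference MMP inhibitor. Elastinolytic activity was read as green fluorescence.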

Data set [2] can be described thus: Body weight and plasma lipids after 4 weeks of infusion. The settings on record: 4.6 mg/kg per day for 4 weeks. The class given is in vivo, apoE-knockout mice.
Data set [3] has as its system other MMPs. Conditions: cited from earlier work.
Data set [4] has as its system mouse smooth muscle cells. The data set is described as follows: FasL-induced apoptosis of smooth muscle cells. The class given is cell-based. Conditions: untreated cells 78±29; unchanged.
A further data set addresses human MMP-12. The settings on record: read-out: Ki against human MMP-12; cited from earlier work.
A short description of data set [5]: Plasma concentration of inhibitor after osmotic minipump infusion. It counts as in vivo, apoE-knockout mice. Put shortly: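 ApoE-knockout mice on a high-fat diet (n=6) received test compound at 4.6 mg/kg body weight per day by osmotic minipump. MMP inhibitory activity in plasma was measured with a fluorogenic substrate, and inhibitor concentration was derived from a calibration inhibition curve. Intact compound in plasma extracts was confirmed by micro-HPLC coupled to mass spectrometry.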

Data set [6] relates to rabbit granuloma foam-cell macrophages. The data set is described as follows: In vitro serum starvation-induced apoptosis of foam-cell macrophages. The class given is cell-based.
In the next data set the target is mouse MMP-12 (Mus musculus, UniProt P34960). The data set is described as follows: Inhibition of mouse MMP-12. The class given is biochemical.
Chain of mouse MMP-12 (P34960 110-473): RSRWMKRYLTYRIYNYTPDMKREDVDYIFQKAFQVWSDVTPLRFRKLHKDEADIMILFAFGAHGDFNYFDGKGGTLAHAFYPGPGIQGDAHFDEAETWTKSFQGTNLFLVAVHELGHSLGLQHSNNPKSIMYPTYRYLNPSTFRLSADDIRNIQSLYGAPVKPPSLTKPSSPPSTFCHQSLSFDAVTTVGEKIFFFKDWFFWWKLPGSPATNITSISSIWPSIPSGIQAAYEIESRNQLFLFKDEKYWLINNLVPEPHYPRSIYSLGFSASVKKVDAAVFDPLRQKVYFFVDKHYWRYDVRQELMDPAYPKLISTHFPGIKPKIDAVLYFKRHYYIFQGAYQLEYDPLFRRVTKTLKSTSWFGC
Data set [7] has as its system monocyte/macrophage invasion. Nature of the data set: In vivo subcutaneous sponge monocyte/macrophage invasion assay. Details: species or system C57Bl/6;Sv129 mice. In a few lines: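 Male C57Bl/6;Sv129 mice carrying multiple subcutaneous sponges were infused by osmotic minipump with test compound (n=7) or PBS (n=7). Sponges were retrieved and either used to isolate monocytes/macrophages or formalin-fixed for histology of proliferation and apoptosis.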

For data set [8], the system named is mouse monocyte-derived macrophages. Nature of the data set: In vitro proliferation of monocyte-derived macrophages. It counts as cell-based. Conditions: 100 nmol/L.
A further data set deals with N-cadherin. The data set is described as follows: N-cadherin Western blotting in macrophages treated with active MMP-12. The class given is cell-based.
Data set [9] has as its system other MMPs.
Data set [10] concerns apoE-knockout mice atherosclerotic plaques. The class given is in vivo, mouse. In a few lines: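 ApoE-null mice (71% C57BL/6, 29% 129 background), both sexes, fed a high-fat diet for 8 weeks. They then received subcutaneous interscapular osmotic minipumps of test compound at 4.6 mg/kg body weight per day in sterile PBS (n=23) or PBS alone (n=27), with the diet continued 4 weeks. Brachiocephalic artery, proximal aorta, descending aorta and heart were analysed histologically. Apoptosis and calcification were scored by immunohistochemistry; calcification area was normalised to lesion area; mean±SEM.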

Data set [11] concerns mouse monocyte-derived macrophages. Nature of the data set: In vitro serum starvation-induced apoptosis of macrophages. It counts as cell-based.
The mark [12] stands for this setting: compared with active MMP-12 alone, 100 nmol/L.

Turning to `CNC(=O)[C@H](Cc1ccccc1)NC(=O)[C@H](CC(C)C)[C@H](CSc1cccs1)C(=O)NO` [BB94, reference compound], the “reduction of elastinolytic activity” value in data set [1] (1 μmol/L) is recorded as 95±4%.
As to `O=C(O)CN(CCN(CC(=O)O)CC(=O)O)CC(=O)O` [EDTA, reference compound], in data set [1] (20 mmol/L), the “reduction of elastinolytic activity” value worked out at 94±5%.
The Ki is a measure of affinity in units of concentration, obtained from inhibition or displacement. Turning to `NC(=O)[C@H](CCC(=O)O)NC(=O)[C@H](CCC(=O)O)NC(=O)[C@H](Cc1cc(-c2ccc(-c3cccc(Cl)c3)cc2)no1)CP(=O)(O)c1ccc(Br)cc1` [RXP470.1], the tolerability entry in [2] was “well tolerated”. Also, the body weight in [2] (control 35.7±1.2 g) worked out at 36.2 ± 0.9 g. In addition, the “less potent against other MMPs than against human MMP-12” value in the data set on other MMPs [3] is 2 to 4 orders of magnitude. In addition, the “rate of FasL-induced apoptosis” value in data set [4] was 70±29 ×10^4 ALU. Besides, in data set [1] (100 nmol/L, P<0.05), the “reduction of elastinolytic activity” value was 74%. In data set [1] (100 nmol/L, incubation buffer alone 4.1±0.5%), the “elastinolytic activity, fluorescence of total plaque area” value came to 1.1±0.3%. At human MMP-12, the Ki is 0.2 nM. For the same molecule, the “form observed in plasma of infused mice (mass spectroscopy fingerprint analysis)” value in data set [5] was “intact form”. The same molecule displayed an inhibition of apoptosis in data set [6] (setting [12]) of 91%. In data set [6] (no added MMP-12), the “apoptotic rate relative to control cells” value was “significantly reduced”. Moreover, the Ki at mouse MMP-12 came out at 4 nM. Moreover, the “proliferative rate of sponge macrophages” value in data set [7] (control 4.0±1.1%) worked out at 5.6±1.6%. Moreover, in [7] (mouse, in vivo), the “apoptotic cells in sponges” value is given as “no apoptotic cells were detected”. Besides, the “reduction of invasive capacity of monocyte/macrophages” value in [7] (vs controls, P<0.01) was found to be 48%. Further, the macrophage proliferation in data set [8] (absence of added active MMP-12, control 36±5%) came out at 46±13%. Also, the macrophage proliferation in [8] (presence of added active MMP-12, MMP-12 alone 46±2%) was found to be 39±12%. Also, in the data set with N-cadherin (coincubation with active MMP-12), the “effect on reduction of full-length N-cadherin expression by active MMP-12” value was “reversed”. The “formation of the cleaved fragment of N-cadherin” value with N-cadherin (in the presence of active MMP-12) was “negated”. Moreover, the “in vitro selectivity for MMP-12 over other MMPs” value with other MMPs [9] is reported as “greater than 100 fold”. The “reduction of atherosclerotic plaque cross-sectional area” value in data set [10] (at 4 different vascular sites, male and female mice, Western diet) is “approximately 50%”. Also, the “frequency of intraplaque macrophage apoptosis” value in data set [10] (baseline 15.3±3.0%) came to 18.1±5.8%. In data set [10] (brachiocephalic artery plaques), the “reduction in apoptotic frequency, cleaved PARP-1 immunohistochemistry” value was 57% and the “reduction in apoptotic frequency, pyknotic/fragmented nuclei” value is on record as 43%. The “reduction of the number of ISEL-positive macrophages” value in data set [10] (brachiocephalic artery plaques, P<0.05) is 42%. The “increase of smooth muscle cell:macrophage ratio” value in data set [10] (brachiocephalic artery, P<0.05) worked out at 33%. For the same molecule, the “smooth muscle cells as a proportion of all plaque cells” value in [10] (brachiocephalic artery, control 31±3%, P<0.05) turned out to be 41±3%. Besides, the “percentage of macrophages of plaque cells” value in [10] (brachiocephalic artery, control 42±1%, P<0.01) is listed as 36±2%. Moreover, the “area of calcification normalized to lesion area” value in data set [10] (control 5.9±2.2%) was 0.8±0.6%. Also, the “percentage of proliferating macrophages in brachiocephalic plaques, Ki67” value in data set [10] (control 14.8±3.1%) amounted to 13.6±2.2%. Further, the “necrotic core size, percentage of total plaque area” value in data set [10] (control 24±2%) came to 13±3%. Besides, in data set [10] (control 37%, P<0.05), the “number of lesions showing elastin fragmentation” value worked out at 8%. The “increase in collagen content of lesions” value in data set [10] (did not reach statistical significance) worked out at 26%. The molecule further displayed a minimum cap thickness in [10] (no inhibitor 8.7±1.0, baseline 10.2±1.5) of 16.4±2.2 μm. For the same molecule, the “lesion size, brachiocephalic artery” value in data set [10] (treated mice, at commencement of drug administration 147±32) is 153±31 ×10^3 μm^2. In addition, in [10] (vs control), the “total elastin content of plaques” value was “no difference”. In data set [10] (vs control mice), the “endothelial coverage over plaques” value is “no differences”; the “expression of vascular cell adhesion molecule-1 and MCP-1 and -2” value is on record as “no difference”. For the same molecule, in data set [10] (vs controls), the “reduction in the number of mice with any detectable atherosclerotic lesion, thoracic aorta” value is given as 70% and the “reduction in the number of plaques containing buried fibrous layers” value turned out to be 65%. In data set [10] (vs controls after 12 weeks of high-fat feeding, P<0.05), the “reduction of plaque cross-sectional area, brachiocephalic artery” value worked out at 44%. In [10] (vs controls, P<0.01), the “decrease in the area of calcification normalized to lesion area” value was determined as 86%. In data set [10] (vs controls, P<0.05), the “reduction in lesion necrotic core size” value is 46%; the “reduction in plaque area, aortic sinus” value amounted to 37%; the “reduction in plaque area, proximal aorta” value turned out to be 61%; the “reduction in plaque size, thoracic aorta” value came out at 88%. In data set [10] (vs controls, P<0.05), the “reduction in the incidence of calcification in lesions” value stood at 72%. The molecule also returned an inhibition of apoptosis in data set [11] (setting [12]) of 91%. Besides, the “apoptotic rate relative to control cells” value in data set [11] (no added MMP-12) was “significantly reduced”.
